In ChEMBL document CHEMBL4376835, “Discovery of Nonpungent Transient Receptor Potential Vanilloid 1 (TRPV1) Agonist as Strong Topical Analgesic” (J Med Chem, 2020):
Active and inactive are the calls of the source.

Columns and labels:
[1] = target: Transient receptor potential cation channel subfamily A member 1 (Mus musculus) (UniProt Q8BLA8); experiment: Agonist activity at mouse TRPA1 expressed in HEK293 cells assessed as increase in calcium influx at 0.3 to 30 uM incubated for 1 min by Fluo-4-AM dye based FLIPR assay; type: cell-based
Transient receptor potential cation channel subfamily A member 1 (Mus musculus), sequence (Q8BLA8 whole entry): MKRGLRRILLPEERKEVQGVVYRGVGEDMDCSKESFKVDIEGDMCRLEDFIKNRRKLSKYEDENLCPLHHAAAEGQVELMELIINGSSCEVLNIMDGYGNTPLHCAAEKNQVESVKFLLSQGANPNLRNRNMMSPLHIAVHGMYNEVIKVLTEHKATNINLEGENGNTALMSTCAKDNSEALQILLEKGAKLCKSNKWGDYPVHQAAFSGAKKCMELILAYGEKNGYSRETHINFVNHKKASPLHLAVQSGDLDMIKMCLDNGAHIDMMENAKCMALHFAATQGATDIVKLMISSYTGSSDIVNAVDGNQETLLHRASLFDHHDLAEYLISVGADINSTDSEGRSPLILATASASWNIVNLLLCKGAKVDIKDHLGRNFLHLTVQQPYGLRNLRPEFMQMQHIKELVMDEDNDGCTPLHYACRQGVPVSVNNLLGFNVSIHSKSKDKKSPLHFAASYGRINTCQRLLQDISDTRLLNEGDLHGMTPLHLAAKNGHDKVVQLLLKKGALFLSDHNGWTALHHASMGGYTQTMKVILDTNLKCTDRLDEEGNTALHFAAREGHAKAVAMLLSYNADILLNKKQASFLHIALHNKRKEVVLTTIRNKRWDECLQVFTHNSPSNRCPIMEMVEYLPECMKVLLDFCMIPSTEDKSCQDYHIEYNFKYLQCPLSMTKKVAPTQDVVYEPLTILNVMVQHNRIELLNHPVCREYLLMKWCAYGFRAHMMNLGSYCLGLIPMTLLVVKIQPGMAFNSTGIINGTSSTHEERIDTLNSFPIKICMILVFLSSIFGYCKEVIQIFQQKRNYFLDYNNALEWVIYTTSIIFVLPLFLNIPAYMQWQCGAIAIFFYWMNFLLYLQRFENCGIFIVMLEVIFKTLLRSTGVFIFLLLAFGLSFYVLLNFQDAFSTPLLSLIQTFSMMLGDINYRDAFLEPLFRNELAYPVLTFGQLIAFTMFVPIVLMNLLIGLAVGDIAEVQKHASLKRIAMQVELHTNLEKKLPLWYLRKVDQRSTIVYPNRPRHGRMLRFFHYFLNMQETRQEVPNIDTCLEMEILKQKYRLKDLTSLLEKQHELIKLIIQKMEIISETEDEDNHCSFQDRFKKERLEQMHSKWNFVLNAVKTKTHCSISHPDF
How it was run: (§1)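 Cells individually transfected with a single TRP channel (TRPV1, hTRPA1, mTRPA1, mTRPV3 or mTRPM8). Intracellular calcium influx recorded by FLIPR after the test compound was applied. Each cell type was also challenged with an agonist suited to its own TRP channel.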

[2] = target: T1, Transient receptor potential cation channel subfamily V member 1 (Homo sapiens, UniProt Q8NER1); experiment: Potency index, ratio of EC50 of zu-capsaicin to EC50 of compound for agonist activity at human TRPV1 expressed in CHO cells assessed as increase in 45Ca2+ uptake incubated for 5 mins by liquid scintillation counting method; type: cell-based
T1 sequence (Q8NER1 whole entry): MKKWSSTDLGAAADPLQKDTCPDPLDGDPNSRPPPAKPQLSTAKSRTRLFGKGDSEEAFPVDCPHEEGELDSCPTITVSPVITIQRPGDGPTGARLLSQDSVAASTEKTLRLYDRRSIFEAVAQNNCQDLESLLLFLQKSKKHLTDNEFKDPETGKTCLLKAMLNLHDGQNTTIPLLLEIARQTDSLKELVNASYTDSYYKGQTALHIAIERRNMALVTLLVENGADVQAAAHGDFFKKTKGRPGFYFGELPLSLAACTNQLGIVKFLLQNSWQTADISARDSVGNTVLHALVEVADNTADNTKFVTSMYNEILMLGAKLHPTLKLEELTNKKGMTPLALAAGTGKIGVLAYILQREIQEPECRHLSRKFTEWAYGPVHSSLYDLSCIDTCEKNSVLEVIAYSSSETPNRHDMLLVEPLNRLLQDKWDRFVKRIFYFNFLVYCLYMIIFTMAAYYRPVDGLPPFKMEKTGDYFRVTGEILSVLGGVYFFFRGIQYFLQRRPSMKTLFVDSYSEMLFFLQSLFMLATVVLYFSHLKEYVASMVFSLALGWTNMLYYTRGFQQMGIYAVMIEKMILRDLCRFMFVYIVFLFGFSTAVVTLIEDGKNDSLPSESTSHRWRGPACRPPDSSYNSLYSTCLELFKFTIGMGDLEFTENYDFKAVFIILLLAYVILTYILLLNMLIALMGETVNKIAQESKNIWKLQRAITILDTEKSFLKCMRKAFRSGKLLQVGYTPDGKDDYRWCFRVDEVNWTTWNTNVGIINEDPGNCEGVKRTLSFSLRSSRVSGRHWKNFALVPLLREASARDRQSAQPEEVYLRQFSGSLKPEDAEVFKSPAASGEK

Mus musculus = experiment: Analgesic activity against formalin-induced nociception ICR mouse model assessed as reduction in pain behaviour by measuring less licking of formalin injected hind paw at 1 mg/kg, ip pretreated with compound 30 mins prior to formalin induction measured during second phase (20-30 mins after formalin injection) by formalin test; type: functional
How it was run: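 Mice were dosed i.p. with 0.1–10 mg/kg, with vehicle and gabapentin (50, 100 mg/kg i.p.) arms. 2% formalin was injected into the dorsal hindpaw, and paw-licking time was recorded for the first phase (5 min) and the second phase (20–30 min). ED50 was taken from the dose–response. Mean±SEM, n=8.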

[3] = Toxicity in po dosed ICR mouse administered as single dose; type: organism-based; details: in vivo
[4] = target: T1, Transient receptor potential cation channel subfamily V member 1; experiment: Potency index, ratio of Ki of capsaicin to Ki for displacement of [3H]RTX from human TRPV1 expressed in CHO cells incubated for 60 mins by scintillation counting method; type: cell-based
[5] = Toxicity in ICR mouse assessed as skin irritation by measuring ear scratching administered topically and measured for 30 mins; details: in vivo, topical_or_ocular, 0.5 h
How it was run: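 Ear scratching test: a solution of the agent was applied to mouse ears, and scratching movements were counted over the following 30 min.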

[6] = target: T1, Transient receptor potential cation channel subfamily V member 1; experiment: Potency index, ratio of EC50 of capsaicin to EC50 of compound for agonist activity at human TRPV1 expressed in CHO cells assessed as increase in 45Ca2+ uptake incubated for 5 mins by liquid scintillation counting method; type: cell-based
[7] = Genotoxicity in Salmonella typhimurium TA98 incubated for 48 hrs by Ames test; type: toxicity; details: salmonella enterica subsp. enterica serovar typhimurium
[8] = Genotoxicity in Salmonella typhimurium TA104 incubated for 48 hrs by Ames test; type: toxicity; details: salmonella enterica subsp. enterica serovar typhimurium
[9] = target: T1, Transient receptor potential cation channel subfamily V member 1; experiment: Displacement of [3H]-RTX from human TRPV1 expressed in CHO cells incubated for 60 mins by radioligand competition assay based scintillation counting method; type: cell-based
[10] = Genotoxicity in Salmonella typhimurium TA102 incubated for 48 hrs by Ames test; type: toxicity; details: salmonella enterica subsp. enterica serovar typhimurium
Rattus norvegicus [11] = experiment: (§2) Analgesic activity against L5/L6 spinal nerve ligation-induced neuropathic pain Sprague-Dawley rat model assessed as maximal decrease in neuropathic pain by measuring increase in paw withdrawal threshold in response to von frey filament at 1 to 4 mg/kg, sc compound administered at day 14 after ligation and measured at 30 mins after drug dosing by up and down method; type: functional, organism-based
How it was run: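 Rats with spinal nerve ligation were dosed s.c. Paw withdrawal threshold measured with von Frey filaments up to 1.5 h after dosing. Mean±SEM, n=7-8, compared with vehicle.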

[12] = Genotoxicity in Salmonella typhimurium TA100 incubated for 48 hrs in presence of rat S9 by Ames test; type: toxicity, subcellular; details: salmonella enterica subsp. enterica serovar typhimurium, s9, 48 h
Rattus norvegicus [13] = experiment: as §2, with “as” for “as maximal”, “at 5” for “at 1”, “to 10” for “to 4”, “mg/kg, ip” for “mg/kg, sc”, “measured up to 1.5 hrs” for “measured at 30 mins”, “method relative to control” for “method”; type: functional
How it was run: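 Rat spinal nerve ligation model of neuropathic pain. Compound was given i.p. at 1, 2, 5 or 10 mg/kg; a gabapentin 65 mg/kg i.p. arm and a saline i.p. arm were run alongside. Von Frey withdrawal thresholds were taken pre-surgery and on days 1, 7 and 14, then at 0.5, 1 and 1.5 h post-dose. Mean±SEM, n=7-8.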

[14] = Genotoxicity in CHL/IU cells by chromosomal aberration assay; type: toxicity, cell-based, Cricetulus griseus; details: chinese hamster
[15] = Systemic drug absorption in porcine skin assessed as drug accumulation in acceptor Franz cell applied topically as carbopol-gel with 1% formulation measured for 8 hrs by Franz diffusion cell based in vitro transdermal delivery test; type: ADME, tissue-based, Sus scrofa, Zone of skin; details: pig
[16] = Genotoxicity in CHO-WBLT cells assessed as chromosomal aberration incubated for 6 hrs in presence of rat S9 by laser scan cytometry; type: toxicity, subcellular, Cricetulus griseus; details: chinese hamster, s9, 6 h
[17] = target: T1, Transient receptor potential cation channel subfamily V member 1; experiment: Agonist activity at human TRPV1 expressed in CHO cells assessed as increase in 45Ca2+ uptake incubated for 5 mins by liquid scintillation counting method; type: cell-based
How it was run: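 Human or rat TRPV1 heterologously expressed in CHO cells; agonism read as 45Ca2+ uptake, run as previously described. Values are the mean of at least three experiments.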

[18] = Toxicity in Sprague-Dawley rat assessed as pathological problems administered topically daily for 4 weeks; details: in vivo, topical_or_ocular, 672 h
How it was run: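 Rats given daily topical application for 4 weeks, then examined for pathological findings.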

[19] = Genotoxicity in Salmonella typhimurium TA1535 incubated for 48 hrs in presence of rat S9 by Ames test; type: toxicity, subcellular; details: salmonella enterica subsp. enterica serovar typhimurium, s9, 48 h
[20] = Genotoxicity in Salmonella typhimurium TA102 incubated for 48 hrs in presence of rat S9 by Ames test; type: toxicity, subcellular; details: salmonella enterica subsp. enterica serovar typhimurium, s9, 48 h
[21] = target: T2, Transient receptor potential cation channel subfamily V member 3 (Mus musculus) (UniProt Q8K424); experiment: Agonist activity at mouse TRPV3 expressed in HEK293 cells assessed as increase in calcium influx at 0.3 to 30 uM incubated for 1 min by Fluo-4-AM dye based FLIPR assay; type: cell-based; how it was run: as §1
T2 sequence (whole entry): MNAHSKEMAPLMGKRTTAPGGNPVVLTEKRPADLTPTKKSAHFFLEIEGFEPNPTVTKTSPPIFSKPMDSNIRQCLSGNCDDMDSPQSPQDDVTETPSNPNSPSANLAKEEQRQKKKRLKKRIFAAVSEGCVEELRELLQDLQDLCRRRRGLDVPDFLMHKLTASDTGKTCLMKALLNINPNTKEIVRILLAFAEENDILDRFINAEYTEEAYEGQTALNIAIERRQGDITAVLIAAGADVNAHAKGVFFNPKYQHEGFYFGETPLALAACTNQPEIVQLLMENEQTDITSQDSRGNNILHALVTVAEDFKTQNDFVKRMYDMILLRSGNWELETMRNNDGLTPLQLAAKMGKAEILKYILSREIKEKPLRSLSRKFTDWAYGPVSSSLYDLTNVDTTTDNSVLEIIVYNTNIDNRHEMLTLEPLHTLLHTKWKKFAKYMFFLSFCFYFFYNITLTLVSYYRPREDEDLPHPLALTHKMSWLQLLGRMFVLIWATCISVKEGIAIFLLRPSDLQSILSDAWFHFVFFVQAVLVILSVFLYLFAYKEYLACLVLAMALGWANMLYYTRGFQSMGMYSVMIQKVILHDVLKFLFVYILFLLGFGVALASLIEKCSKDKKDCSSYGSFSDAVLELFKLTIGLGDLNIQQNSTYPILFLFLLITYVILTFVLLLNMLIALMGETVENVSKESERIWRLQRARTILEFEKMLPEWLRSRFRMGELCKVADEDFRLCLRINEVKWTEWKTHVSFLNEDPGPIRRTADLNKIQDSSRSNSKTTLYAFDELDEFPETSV

Structure (SMILES): CC(C)(C)c1nc(-c2cccc(Cl)c2)c(CNC(=O)Nc2ccc(CO)c(F)c2)s1
- Activity [1]: inactive
- Ratio EC50 [2]: 5
- MPE (Mus musculus): 100%
- LD50 [3]: > 2000 mg/kg
- Ratio Ki [4]: 80
- Activity [5]: Non-Toxic
- Ratio EC50 [6]: 5
- Activity [7]: Non-Toxic
- Activity [8]: Non-Toxic
- Ki [9]: 11.4 nM
- Activity [10]: Non-Toxic
- Activity (Rattus norvegicus [11]): Active
- Activity [12]: Non-Toxic
- MPE (Rattus norvegicus [13]): 100%
- Activity [14]: Non-Toxic
- Drug absorption [15]: Not Active
- Activity [16]: Non-Toxic
- EC50 [17]: 5.05 nM
- Activity [18]: Non-Toxic
- Activity [19]: Non-Toxic
- Activity [20]: Non-Toxic
- Activity [21]: inactive
